Activity calls are given as the source filed them. The rule behind the calls is not given here.
Tests used:
A549 [1] = experiment: Cytotoxicity against human A549 cells assessed as reduction in cell viability by MTS assay; type: functional, cell-based
Procedure, shortened: (§1)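 MTS viability assay. Cells were seeded at 5 × 10^3 per well for 24 h, then exposed to serial dilutions (5, 10, 15, 20, and 50 μM) in medium with 10% FBS and grown for the indicated duration. Controls got DMSO. MTS was added for 1 h at 37 °C and absorbance read at 490 nm. Results are % of control, with IC50 calculated.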

[2] = Cytotoxicity against human CNE1-LMP1 cells assessed as reduction in cell viability by MTS assay; type: functional, cell-based; procedure, shortened: as §1
A-375 [3] = experiment: Cytotoxicity against human A375 cells assessed as reduction in cell viability by MTS assay; type: functional, cell-based; procedure, shortened: as §1
MCF7 [4] = experiment: Cytotoxicity against human MCF7 cells assessed as reduction in cell viability by MTS assay; type: functional, cell-based
[5] = Cytotoxicity against human MGC cells assessed as reduction in cell viability by MTS assay; type: functional, cell-based; procedure, shortened: as §1
[6] = Cytotoxicity against human EC109 cells assessed as reduction in cell viability by MTS assay; type: functional, cell-based; settings: ECa-109; procedure, shortened: as §1
[7] = Cytotoxicity against human PANC1 cells assessed as reduction in cell viability by MTS assay; type: functional, cell-based; settings: PANC-1; procedure, shortened: as §1
[8] = Cytotoxicity against human Hep3B2 cells assessed as reduction in cell viability by MTS assay; type: functional, cell-based, Hep 3B2; settings: Hep3B; procedure, shortened: as §1
HaCaT [9] = experiment: Cytotoxicity against human HaCaT cells assessed as reduction in cell viability by MTS assay; type: cell-based; procedure, shortened: as §1
[10] = Cytotoxicity against mouse NIH/3T3 cells assessed as reduction in cell viability by MTS assay; type: cell-based; settings: NIH3T3; procedure, shortened: as §1
MCF7 [11] = experiment: Reduction in glucose uptake in human MCF7 cells assessed per 10^5 cells at 20 uM incubated for 12 hrs (reference value: 5.6 nM/hr/10^5 cells); type: functional
Procedure, shortened: (§2)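 Cells were seeded and after 24 h switched to fresh medium with 10% FBS, with or without 20 μM compound. After 12 h, supernatant glucose and lactate were measured on an automatic biochemistry analyzer. Cell numbers were counted in parallel by MTS. Rates (nmol/h/10^5 cells) were computed as the difference from blank medium divided by 12 h and by cell number. LY294002 served as positive control.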

MCF7 [12] = experiment: Reduction in lactate secretion in human MCF7 cells assessed per 10^5 cells at 20 uM incubated for 12 hrs; type: functional; procedure, shortened: as §2
HaCaT [13] = experiment: Toxicity in human HaCaT cells assessed as reduction in glucose uptake per 10^5 cells at 20 uM incubated for 12 hrs; type: cell-based; procedure, shortened: as §2
HaCaT [14] = experiment: Toxicity in human HaCaT cells assessed as reduction in lactate secretion per 10^5 cells at 20 uM incubated for 12 hrs; type: cell-based; procedure, shortened: as §2
MCF7 [15] = experiment: Reduction in ATP generation in human MCF7 cells at 20 uM incubated for 12 and 24 hrs; type: functional, cell-based
Procedure, shortened: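 MCF-7 cells were exposed to 20 μM for 2, 4, 6, 8, 12 and 24 h. ATP was measured with a commercial kit, quantified against an ATP standard curve and expressed as % of the control group.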

MCF7 [16] = experiment: Reduction in hexokinase-2 protein expression in human MCF7 cells by SDS-PAGE and Western blotting method; type: functional, cell-based; settings: TDE = time-dependent effect
Procedure, shortened: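 MCF-7 cells were treated for 1, 3, 6, 12, 24 and 48 h and lysed in cold buffer. 50 μg protein was run on 10% SDS-PAGE and transferred to nitrocellulose. Membranes were probed with anti-HK2 primary antibody at 4 °C overnight, then HRP secondary for 1 h at room temperature, with ECL detection. α-Tubulin was the internal control.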

A549 [17] = experiment: Cytotoxicity against human A549 cells assessed as reduction in cell viability at 50 uM by MTS assay; type: functional, cell-based; procedure, shortened: as §1
CNE1-LMP1 = experiment: Cytotoxicity against human CNE1-LMP1 cells assessed as reduction in cell viability at 50 uM by MTS assay; type: functional, cell-based; procedure, shortened: as §1
A-375 [18] = experiment: Cytotoxicity against human A375 cells assessed as reduction in cell viability at 50 uM by MTS assay; type: functional, cell-based; procedure, shortened: as §1
MCF7 [19] = experiment: Cytotoxicity against human MCF7 cells assessed as reduction in cell viability at 50 uM by MTS assay; type: functional, cell-based; procedure, shortened: as §1
MGC = experiment: Cytotoxicity against human MGC cells assessed as reduction in cell viability at 50 uM by MTS assay; type: functional, cell-based; procedure, shortened: as §1
ECa-109 = experiment: Cytotoxicity against human EC109 cells assessed as reduction in cell viability at 50 uM by MTS assay; type: functional, cell-based; procedure, shortened: as §1
PANC-1 = experiment: Cytotoxicity against human PANC1 cells assessed as reduction in cell viability at 50 uM by MTS assay; type: functional, cell-based; procedure, shortened: as §1
Hep 3B2 = experiment: Cytotoxicity against human Hep3B2 cells assessed as reduction in cell viability at 50 uM by MTS assay; type: functional, cell-based; procedure, shortened: as §1
HaCaT [20] = experiment: Cytotoxicity against human HaCaT cells assessed as reduction in cell viability at 50 uM by MTS assay; type: cell-based; procedure, shortened: as §1
[21] = Cytotoxicity against mouse NIH/3T3 cells assessed as reduction in cell viability at 50 uM by MTS assay; type: cell-based; settings: nih3t3, 50 µM; procedure, shortened: as §1

Compound C=C1CCC(c2coc(/C=C(\C)C(N)=O)c2)CC1 has an IC50 (A549 [1]) greater than 50 µM, an IC50 [2] greater than 50 µM and an IC50 (A-375 [3]) greater than 50 µM. The IC50 (MCF7 [4]) was 8.4 µM, the IC50 [5] was 14.7 µM and the IC50 [6] was greater than 50 µM. For the same compound, the IC50 [7] was greater than 50 µM, the IC50 [8] was greater than 50000 nM and the IC50 (HaCaT [9]) was greater than 50 µM. The IC50 [10] was greater than 50 µM, the Activity (MCF7 [11]) was 4.2 nM/h and the Activity (MCF7 [12]) was 0.5 nM/h. For the same compound, the Activity (HaCaT [13]) was “Non-toxic”, the Activity (HaCaT [14]) was “Non-toxic” and the inhibition (MCF7 [15]) was “Active”. For the same compound, the inhibition (MCF7 [16]) was “tde”.

For C/C(=C\c1cc([C@H]2CC[C@@](O)(CO)CC2)co1)C(N)=O, the Activity (A549 [17]) was “inactive”, the Activity (CNE1-LMP1) was “inactive” and the Activity (A-375 [18]) was “inactive”. The Activity (MCF7 [19]) was “inactive”, the Activity (MGC) was “inactive” and the Activity (ECa-109) was “inactive”. The Activity (PANC-1) was “inactive”, the Activity (Hep 3B2) was “inactive” and the Activity (HaCaT [20]) was “Non-toxic”. For the same compound, the Activity [21] was “Non-toxic”.

In the case of C=C1CCC(C2=C/C(=C/C(C)C(N)=O)OC2=O)CC1 (racemic), the Activity (A549 [17]) is reported as “inactive”, the Activity (CNE1-LMP1) is reported as “inactive” and the Activity (A-375 [18]) is reported as “inactive”. The Activity (MCF7 [19]) was “inactive”, the Activity (MGC) was “inactive” and the Activity (ECa-109) was “inactive”. For the same compound, the Activity (PANC-1) was “inactive”, the Activity (Hep 3B2) was “inactive” and the Activity (HaCaT [20]) was “Non-toxic”. For the same compound, the Activity [21] was “Non-toxic”.

With C=C1CCC(C2=C/C(=C\C(C)C(N)=O)OC2=O)CC1 (racemic) the Activity (A549 [17]) was “inactive”, the Activity (CNE1-LMP1) was “inactive” and the Activity (A-375 [18]) was “inactive”. For the same compound, the Activity (MCF7 [19]) was “inactive”, the Activity (MGC) was “inactive” and the Activity (ECa-109) was “inactive”. The Activity (PANC-1) was “inactive”, the Activity (Hep 3B2) was “inactive” and the Activity (HaCaT [20]) was “Non-toxic”. The Activity [21] was “Non-toxic”.

With CC(/C=C1/C=C([C@H]2CC[C@@](O)(CO)CC2)C(=O)O1)C(N)=O (mixture of isomers) the Activity (A549 [17]) was “inactive”, the Activity (CNE1-LMP1) was “inactive” and the Activity (A-375 [18]) was “inactive”. The Activity (MCF7 [19]) was “inactive”, the Activity (MGC) was “inactive” and the Activity (ECa-109) was “inactive”. The Activity (PANC-1) was “inactive”, the Activity (Hep 3B2) was “inactive” and the Activity (HaCaT [20]) was “Non-toxic”. The Activity [21] was “Non-toxic”.

For CC(=O)OC[C@]1(O)CC[C@H](C2=C/C(=C/C(C)C(N)=O)OC2=O)CC1 (mixture of isomers), the Activity (A549 [17]) was “inactive”, the Activity (CNE1-LMP1) was “inactive” and the Activity (A-375 [18]) was “inactive”. The Activity (MCF7 [19]) was “inactive”, the Activity (MGC) was “inactive” and the Activity (ECa-109) was “inactive”. The Activity (PANC-1) was “inactive”, the Activity (Hep 3B2) was “inactive” and the Activity (HaCaT [20]) was “Non-toxic”. For the same compound, the Activity [21] was “Non-toxic”.

Compound CC(=O)O[C@H]1C(=O)[C@@]2(C)[C@H]([C@H](OC(=O)c3ccccc3)[C@]3(O)C[C@H](OC(=O)[C@H](O)[C@@H](NC(=O)c4ccccc4)c4ccccc4)C(C)=C1C3(C)C)[C@]1(OC(C)=O)CO[C@@H]1C[C@@H]2O [PACLITAXEL] has an IC50 [2] of 0.0042 µM, an IC50 [5] of 0.0064 µM and an IC50 [6] of 0.14 µM. For the same compound, the IC50 [7] was 0.0011 µM, the IC50 [8] was 0.016 nM and the IC50 [10] was 4.2 µM.
